Assay [1] is described as follows: reducers of endogenous Her2 protein level, primary screen, SKBR3 breast tumor cells, AlphaScreen, ATP viability (AID 461;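 active means Her2 level under about 52% in both replicate screens, with viability over 70% of control, limit read from the data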;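 on Her2 level: lower value means less Her2 protein in the cells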;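 on viability: percent of carrier control wells set as 100% viability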). Particulars: 18-24 h, measured here: SKBR3 viability, ATP luminescence, at 10 µM.
Assay [2] concerns the target Receptor tyrosine-protein kinase erbB-2 (Homo sapiens) (UniProt P04626). The description is as above. The settings on record: 18-24 h, at 10 µM, stronger effect = lower value.
Assay [3] can be described thus: SK-BR-3 cell growth inhibitors, pilot screen, 24 h, human (AID 572;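 active means viability at or below 10% of carrier control in both of two separate runs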;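 further: compound exposure lasted between 18 and 24 h rather than exactly 24 h; 100% = carrier-treated control wells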). Particulars: SK-BR-3 viability, CellTiter-Glo luminescence, at 10 µM, stronger effect = lower value.
Assay [4] is described as follows: HUVEC growth inhibition – cell-based, human, primary screen (AID 575;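 active means viability at or below 30% in both replicate assays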;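 further: 100% = median of untreated cell wells with 0.1% DMSO on each plate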). The settings on record: HUVEC proliferation, CellTiter-Glo luminescence, 72 h; at 10 µM; stronger effect = lower value. The essentials: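 Assay system: primary human umbilical vein endothelial cells / Buffer or medium: endothelial basal medium with 2% FBS plus growth supplements / Compound dosing: one dose, 10 µM final, 0.1% DMSO / Timing: 72 h treatment at 37 °C / Signal: CTG luminescence / Benchmarks: 32 DMSO-only cell-control wells (high), 32 MePR drug-control wells (low) per plate / Plate: collagen-coated 384-well format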
For orientation: In ATP-based viability assays light output follows the ATP content of the culture.

The nature of assay [5]: growth inhibitors of H69AR lung tumor, primary screen, human, duplicate replicates (AID 580).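 Further: 100% = mean luminescence of untreated wells and 0% = no signal.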 Particulars: H69AR lung tumor cells viability, ATP luminescence, 72 h; at 10 µM; stronger effect = lower value.
A short description of assay [6]: reversal of MRP1-mediated doxorubicin resistance, pilot screen, H69AR cells, doxorubicin co-treatment (AID 601;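 active means viability loss from added drug above about 55%, and viability with drug at most 40%, in both replicates, limit read from the data, passing the limit was not always enough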). Particulars: CellTiter-Glo, 72 h, at 10 µM; for differential viability (reversal): stronger effect = higher value.
Assay [7] in a line: 384-well plate pilot, post-Golgi transport modulator project, inhibition of yeast transport mutant growth (AID 636; in the data active means inhibition above about 31%). The settings on record: absorbance 615 nm, about 18 h, stronger effect = higher value.
Assay [8] is described as follows: growth suppression of yeast trafficking mutant, preliminary HTS, modulators of trafficking downstream of Golgi apparatus project, 1536-format plate, OD 615 nm (AID 637; in the data active means inhibition above about 30%). The settings on record: yeast transport mutant growth, absorbance 615 nm, 18 h; stronger effect = higher value.
The mark [9] stands for this setting: H69AR cells + 2 uM doxorubicin, measured here: viability with 2 uM doxorubicin, stronger effect = lower value.
The mark [10] stands for this setting: H69AR cells, compound alone cytotoxicity.

These results are taken from PubChem BioAssay.

Calls of active or inactive are those of the source.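 How the source made its calls, unless noted: active means viability at or under a set limit in both replicates, limit being median viability minus 3 SD (cut at about 48% in these data, passing the limit was not always enough); inconclusive means at or under the limit in just one replicate; inactive means at or above the limit in both replicates.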

Sequence of Receptor tyrosine-protein kinase erbB-2 (Homo sapiens) (P04626 whole entry, looked up): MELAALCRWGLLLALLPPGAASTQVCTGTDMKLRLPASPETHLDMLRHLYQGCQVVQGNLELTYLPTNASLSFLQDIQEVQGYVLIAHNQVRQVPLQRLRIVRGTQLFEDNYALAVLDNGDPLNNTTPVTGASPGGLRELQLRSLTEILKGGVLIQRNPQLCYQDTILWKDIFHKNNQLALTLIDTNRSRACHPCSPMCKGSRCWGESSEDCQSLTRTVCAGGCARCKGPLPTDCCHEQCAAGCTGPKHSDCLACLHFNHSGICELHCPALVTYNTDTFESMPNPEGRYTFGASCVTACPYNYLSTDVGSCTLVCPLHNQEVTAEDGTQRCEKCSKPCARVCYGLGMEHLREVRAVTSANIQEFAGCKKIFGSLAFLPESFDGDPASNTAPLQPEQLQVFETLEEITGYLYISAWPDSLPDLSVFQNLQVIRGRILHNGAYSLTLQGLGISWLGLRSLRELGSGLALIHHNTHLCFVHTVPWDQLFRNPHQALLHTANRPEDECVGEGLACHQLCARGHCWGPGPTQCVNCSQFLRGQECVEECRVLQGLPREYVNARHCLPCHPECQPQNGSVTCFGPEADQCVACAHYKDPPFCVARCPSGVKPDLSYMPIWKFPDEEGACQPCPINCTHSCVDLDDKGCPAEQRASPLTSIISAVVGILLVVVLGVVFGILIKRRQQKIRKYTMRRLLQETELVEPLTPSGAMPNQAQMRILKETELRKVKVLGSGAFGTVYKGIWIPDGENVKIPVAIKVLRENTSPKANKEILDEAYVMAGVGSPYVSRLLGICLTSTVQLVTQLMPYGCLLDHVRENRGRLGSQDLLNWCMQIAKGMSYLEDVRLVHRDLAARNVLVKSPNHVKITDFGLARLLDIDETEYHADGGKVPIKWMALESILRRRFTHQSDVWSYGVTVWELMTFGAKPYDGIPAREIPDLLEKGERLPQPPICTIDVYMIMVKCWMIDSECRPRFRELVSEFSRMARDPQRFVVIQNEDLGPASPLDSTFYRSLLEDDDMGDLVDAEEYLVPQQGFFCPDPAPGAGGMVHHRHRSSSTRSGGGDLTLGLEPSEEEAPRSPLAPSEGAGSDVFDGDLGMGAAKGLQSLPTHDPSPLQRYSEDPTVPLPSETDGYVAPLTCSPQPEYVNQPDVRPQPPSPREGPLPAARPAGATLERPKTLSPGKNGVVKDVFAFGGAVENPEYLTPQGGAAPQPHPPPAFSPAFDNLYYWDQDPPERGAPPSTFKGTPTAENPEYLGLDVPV

Take `CCn1nnc(NC(=O)c2cc3ccccc3o2)n1`: the viability (as a rule, a read-out of living cells in per cent, often relative to untreated cells) was 103% in assay [1]; 103% (inactive) in assay [3]; 97.2% (inactive) in assay [4]; 101% (inactive) in assay [5]; 90% in assay [6] (setting [9]); 101% in assay [6] (setting [10]). Besides, in assay [2], the Her2 level is 103% (inactive). Moreover, the differential viability (reversal) in assay [6] (H69AR cells + 2 uM doxorubicin) is 11.5% (inactive). The values for the inhibition in assay [7] and in assay [8] were -4.19% (inactive) and -9% (inactive), respectively.
On to `O=S(=O)(c1cccs1)N1CCN(C/C=C/c2ccccc2)CC1`, for which the viability in assay [1] is 101%; in assay [3], 101% (inactive); in assay [4] it was 83.3% (inactive); in assay [5] it was 82.9% (inactive); in assay [6] (setting [9]) it was 81.4%; in assay [6] (setting [10]), 82.9%. Moreover, the Her2 level in assay [2] was 91.5% (inactive). In addition, the differential viability (reversal) in assay [6] (H69AR cells + 2 uM doxorubicin) is 1.57% (inactive). For the same compound, the results for the inhibition in assay [7] and in assay [8] were -3.73% (inactive) and 2.1% (inactive), respectively.
In the case of `CCCn1c2ccccc2c2nnc(SCC(=O)Nc3ncccn3)nc21`, the viability in assay [1] was 105%; in assay [3], 105% (inactive); in assay [4], 93.4% (inactive); in assay [5] it was 87.6% (inactive); in assay [6] (setting [9]), 77.4%; in assay [6] (setting [10]), 87.6%. Further, the Her2 level in assay [2] was 75.5% (inactive). The differential viability (reversal) in assay [6] (H69AR cells + 2 uM doxorubicin) is 10.3% (inactive). The inhibition (usually the drop in the measured response relative to a control, in per cent) is -0.53% (inactive) in assay [7] and -2.36% (inactive) in assay [8].
For the compound `COc1ccc(C2=NOC(C(=O)NC3CCCCC3)C2)cc1OC` (stereo not given), the viability in assay [1] is 97.5%; in assay [3] it was 97.5% (inactive); in assay [4] it was 106% (inactive); in assay [5] it was 95.9% (inactive); in assay [6] (setting [9]), 84.8%; in assay [6] (setting [10]) it was 95.9%. In assay [2], the Her2 level was 92% (inactive). The differential viability (reversal) in assay [6] (H69AR cells + 2 uM doxorubicin) was 11.2% (inactive). The inhibition was -9.04% (inactive) in assay [7] and 0.95% (inactive) in assay [8].
For the compound `CC(=O)OCC(=O)c1ccc2ccn(C(C)=O)c2c1`, the viability in assay [1] is 106%; in assay [3] it was 106% (inactive); in assay [4], 94.9% (inactive); in assay [5] it was 90.5% (inactive); in assay [6] (setting [9]), 92.5%; in assay [6] (setting [10]), 90.5%. Also, in assay [2], the Her2 level is 89% (inactive). Further, in assay [6] (H69AR cells + 2 uM doxorubicin), the differential viability (reversal) was -1.94% (inactive). Moreover, the inhibition was -5.33% (inactive) in assay [7] and 3.11% (inactive) in assay [8].
As to `CC(=O)N1C(=O)C2(Nc3ccccc3N2)c2ccccc21`, the viability in assay [1] is 110%; in assay [3], 110% (inactive); in assay [4] it was 104% (inactive); in assay [5], 97.6% (inactive); in assay [6] (setting [9]), 88.1%; in assay [6] (setting [10]), 97.6%. Moreover, the Her2 level in assay [2] is 95.5% (inactive). Further, the differential viability (reversal) in assay [6] (H69AR cells + 2 uM doxorubicin) was 9.47% (inactive). Further, the inhibition in assay [7] is -7.16% (inactive); in assay [8], -9.5% (inactive).
Consider `CCn1c(=O)c(=O)[nH]c2cc(C(=O)N3CCN(c4ccccc4F)CC3)ccc21`, for which the viability in assay [1] is 110%; in assay [3], 110% (inactive); in assay [4] it was 97.1% (inactive); in assay [5], 98.9% (inactive); in assay [6] (setting [9]), 93.3%; in assay [6] (setting [10]) it was 98.9%. Moreover, in assay [2], the Her2 level was 91.5% (inactive). For the same compound, the differential viability (reversal) in assay [6] (H69AR cells + 2 uM doxorubicin) was 5.58% (inactive). The inhibition is 0.14% (inactive) in assay [7] and -0.16% (inactive) in assay [8].
In the case of `c1ccc(CNc2ccc3c(c2)ncn3C2CCCCC2)nc1`, the viability in assay [1] was 97%; in assay [3] it was 97% (inactive); in assay [4], 96% (inactive); in assay [5], 96.8% (inactive); in assay [6] (setting [9]), 93.8%; in assay [6] (setting [10]) it was 96.8%. Also, the Her2 level in assay [2] was 107% (inactive). Further, the differential viability (reversal) in assay [6] (H69AR cells + 2 uM doxorubicin) was 2.95% (inactive). Moreover, the inhibition in assay [7] is -1.05% (inactive); in assay [8], -2.73% (inactive).
For the compound `CCn1c(C(=O)N2CCCC(C(=O)NCCCc3ccccc3)C2)cc2sccc21` (stereo not given), the viability in assay [1] is 102%; in assay [3], 102% (inactive); in assay [4], 64.3% (inactive); in assay [5], 96.7% (inactive); in assay [6] (setting [9]), 93.2%; in assay [6] (setting [10]), 96.7%. Also, the Her2 level in assay [2] was 96.5% (inactive). Also, the differential viability (reversal) in assay [6] (H69AR cells + 2 uM doxorubicin) is 3.47% (inactive). Also, the results for the inhibition in assay [7] and in assay [8] were -2.08% (inactive) and -9.84% (inactive), respectively.
`COC(=O)c1cc(Br)c(=O)n(-c2nccs2)c1`: the viability in assay [1] was 121%; in assay [3], 121% (inactive); in assay [4], 107% (inactive); in assay [5] it was 96.5% (inactive); in assay [6] (setting [9]), 87.2%; in assay [6] (setting [10]) it was 96.5%. For the same compound, the Her2 level in assay [2] was 93.5% (inactive). Also, the differential viability (reversal) in assay [6] (H69AR cells + 2 uM doxorubicin) is 9.32% (inactive). In addition, the results for the inhibition in assay [7] and in assay [8] were -4.27% (inactive) and -6.39% (inactive), respectively.
For the compound `O=C(C1CC1(c1ccccc1)c1ccccc1)N1CCOCC1` (stereo not given), the viability in assay [1] was 112%; in assay [3], 112% (inactive); in assay [4], 99.3% (inactive); in assay [5], 98.8% (inactive); in assay [6] (setting [9]), 87.3%; in assay [6] (setting [10]) it was 98.8%. The Her2 level in assay [2] was 106% (inactive). In assay [6] (H69AR cells + 2 uM doxorubicin), the differential viability (reversal) is 11.4% (inactive). Besides, the inhibition in assay [7] is -5.6% (inactive); in assay [8], 1.45% (inactive).
For `CCOC(=O)CSc1nnc([C@H](CC(C)C)NC(=O)OC(C)(C)C)o1`, the viability in assay [1] was 109%; in assay [3] it was 109% (inactive); in assay [4] it was 94% (inactive); in assay [5] it was 94.6% (inactive); in assay [6] (setting [9]), 95.5%; in assay [6] (setting [10]), 94.6%. Further, the Her2 level in assay [2] is 106% (inactive). The differential viability (reversal) in assay [6] (H69AR cells + 2 uM doxorubicin) was -0.88% (inactive). Besides, the inhibition was -3.6% (inactive) in assay [7] and -3.71% (inactive) in assay [8].
With `COc1ccc(N2CC(C(=O)Nc3ccc(F)cc3F)CC2=O)cc1` (stereo not given), the viability in assay [1] is 102%; in assay [3] it was 102% (inactive); in assay [4] it was 108% (inactive); in assay [5] it was 96.6% (inactive); in assay [6] (setting [9]), 91.4%; in assay [6] (setting [10]) it was 96.6%. For the same compound, in assay [2], the Her2 level is 93.5% (inactive). The differential viability (reversal) in assay [6] (H69AR cells + 2 uM doxorubicin) is 5.19% (inactive). In addition, the inhibition in assay [7] was -3.47% (inactive); in assay [8], 1.13% (inactive).
Take `Cn1c2c(c(=O)n(C)c1=O)C(c1cccc(Br)c1)C1C(=O)c3ccccc3C1=N2` (stereo not given): the viability was 103% in assay [1]; 103% (inactive) in assay [3]; 72.5% (inactive) in assay [4]; 40.6% (active) in assay [5]; 35.4% in assay [6] (setting [9]); 40.6% in assay [6] (setting [10]). In assay [2], the Her2 level was 97.5% (inactive). Further, the differential viability (reversal) in assay [6] (H69AR cells + 2 uM doxorubicin) is 5.16% (inactive). For the same compound, the values for the inhibition in assay [7] and in assay [8] were 0.27% (inactive) and 1.43% (inactive), respectively.
`O=C(NCCCn1ccnc1)c1cnn2c1NC(c1ccccc1)CC2C(F)(F)F` (stereo not given): the viability in assay [1] was 93.5%; in assay [3], 93.5% (inactive); in assay [4] it was 88.5% (inactive); in assay [5], 105% (inactive); in assay [6] (setting [9]), 103%; in assay [6] (setting [10]), 105%. Moreover, in assay [2], the Her2 level is 139% (inactive). The differential viability (reversal) in assay [6] (H69AR cells + 2 uM doxorubicin) is 1.64% (inactive). In addition, the inhibition in assay [7] is -0.26% (inactive); in assay [8] it was -15% (inactive).
